Source: PubChem BioAssay
Compounds with a hit are over-represented: about 2.2% of the library has one in this group of screens.
FLuc act counter – affects firefly luciferase, flagging false hits in luciferase stimulation screens; P08659; ATPlite luciferase biochemical, luminescence, 10 min; 0 = ATP-free wells, 1 = DMSO control; activation factor at 10 µM; 200,000 tested, under 10 active; AID 1027;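 active means luciferase activation factor, scaled between plate controls, of at least 2 with compound at 10 µM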
Target sequence (P08659 whole entry, looked up): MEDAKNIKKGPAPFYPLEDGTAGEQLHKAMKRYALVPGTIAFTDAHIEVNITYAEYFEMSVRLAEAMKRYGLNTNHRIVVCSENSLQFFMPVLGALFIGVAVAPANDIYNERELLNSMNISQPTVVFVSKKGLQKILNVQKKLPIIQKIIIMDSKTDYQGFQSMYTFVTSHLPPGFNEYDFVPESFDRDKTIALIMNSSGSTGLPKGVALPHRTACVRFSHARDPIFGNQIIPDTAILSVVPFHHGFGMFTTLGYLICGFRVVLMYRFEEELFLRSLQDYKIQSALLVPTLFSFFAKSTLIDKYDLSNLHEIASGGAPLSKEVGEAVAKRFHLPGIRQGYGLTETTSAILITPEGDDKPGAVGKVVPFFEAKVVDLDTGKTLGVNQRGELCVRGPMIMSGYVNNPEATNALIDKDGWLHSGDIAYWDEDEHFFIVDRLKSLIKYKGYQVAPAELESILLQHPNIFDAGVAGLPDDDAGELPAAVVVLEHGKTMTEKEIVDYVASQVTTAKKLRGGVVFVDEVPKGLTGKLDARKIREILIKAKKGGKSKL
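System: Luciferase/luciferin detection reagent, cell-free biochemical luciferase assay | Medium: PBS buffer for ATP | Dosing: Test compounds dosed from 2 mM stocks in 100% DMSO | Timing: 10 min at ambient temperature | Signal: Luminescence measurement of luciferase light output | Evaluation: Luciferase activation, seen as luminescence increase over controls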
TRAIL sens C8 – sensitizes caspase-8 expressing cells to TRAIL | NB7+C8 cells + TRAIL, ATPlite viability luminescence | inhibition (viability loss, TRAIL sensitization), % at 10 µM | 360,000 compounds, 1% hits | AID 624354;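 active means compounds causing at least 50% loss of cell viability in the single-dose screen, relative to plate controls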
PPC-1+TRAIL kill – compounds killing PPC-1 cancer cells with TRAIL present (potentiator screen, no TRAIL-free arm); PPC-1 cells + TRAIL, ATPLite viability luminescence; cell killing (% activity), % at 4 µM or 5 µM; 220,000 compounds, 0.41% hits; AID 1443;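 active means cell killing above 50% in the first pass at 4 µM, then a duplicate retest at 5 µM averaging 50% or more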;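 further: plate controls were cells with TRAIL plus DMSO for no effect and medium-only wells lacking cells for full effect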
NF-kB neuron act – NF-kB expression increase, human neuronal cells. 190,000 compounds, 1.6% hits. fold change at 12.5 µM. NF-kB reporter expression; hits give high values; in the data active means fold change above about 3.3
FLuc inh counter – Photinus pyralis luciferase inhibition counter-screen; P08659; ATPLite firefly luciferase biochemical luminescence, 10 min; inhibition, % at 10 µM; 200,000 compounds, 1.5% hits; AID 1006;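 active means inhibition above about 50% when tested at 10 µM, limit read from the data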
APP 5'UTR act – activates APP 5'UTR luciferase reporter; activation, % at 2 µM; SH-SY5Y APP 5'UTR luciferase reporter, luminescence; zero percent = DMSO vehicle wells; 190,000 compounds, 1% hits;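 active means activation above a set limit, based on mean plus 3 SD of controls, cut at about 140% in these data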
* marks the source's active call; other numbers are inactive results; nt = no result given.

SMILES	FLuc act counter	TRAIL sens C8	PPC-1+TRAIL kill	NF-kB neuron act	FLuc inh counter	APP 5'UTR act
COCOCCn1cc(CN2CCS(=O)(=O)N(Cc3ccc(-c4ccc(F)nc4)cc3)C(C)C2=O)nn1 (stereo unspecified)	nt	0.3	nt	nt	nt	nt
NNC(=O)c1cccc(COc2ccccc2Br)c1	0.6	10.0	-4.1	2.53	36.7	173.1*
O=C(Nc1ccc(C(=O)O)cc1)/C(=C\C=C\c1ccccc1)NC(=O)c1ccccc1Br	nt	50.0*	nt	nt	nt	nt
Nc1c2ccccc2nc2ccccc12	nt	63.9*	28.6	nt	nt	nt
Cc1cc(O)c(C(=O)/C=C/c2ccc(Cl)cc2)c(=O)o1	nt	69.5*	nt	nt	nt	nt
CC(C)[C@H](NS(=O)(=O)c1ccc(Cl)cc1)C(=O)OCC(=O)c1c(N)n(C)c(=O)n(C)c1=O	nt	-14.3	nt	nt	nt	nt
CCC1CCCCN1C(=O)C(=O)c1cn(CC(=O)N(CC)CC)c2ccccc12 (stereo unspecified)	nt	4.6	nt	nt	nt	nt
C#CCOCCOCCOCCNc1nc(N2CCN(C(=O)CCCCCCCCCCNC(=O)[C@H](CCCCN)n3cc(C)nn3)CC2)nc(N2CCN(C(=O)CCCCCCCCCCNC(=O)[C@@H]([C@H](C)CC)n3cc(CCCCCN)nn3)CC2)n1	nt	97.0*	nt	nt	nt	nt
Cc1cccc(NC(=O)c2cc(S(=O)(=O)N3CCCCC3)c[nH]2)c1	nt	9.4	nt	nt	nt	nt
OCCOCCNc1ncnc2c1cnn2-c1ccccc1	0.9	12.3	nt	2.16	14.4	63.3
O=C(C1=NOC2(C1)C(=O)Nc1ccccc12)N1CCCCC1 (stereo unspecified)	nt	-12.6	nt	nt	nt	nt
Cc1nc(-c2ccc(C(=O)Nc3cccc(F)c3)cc2)cs1	nt	77.3*	nt	nt	nt	nt
Cc1nc(N)nc(N)c1CCCc1ccc(Cl)c(Cl)c1	nt	73.0*	nt	nt	nt	nt
COc1ccc(-c2cnnc(N/N=C/c3ccc(OC)c(OC)c3)n2)cc1	0.7	21.0	5.4	1.09	29.7	-17.9
COc1ccc(CNC(=O)C2CC(=O)N(C3CCCC3)C2)cc1 (stereo unspecified)	nt	-3.7	nt	nt	nt	nt
COc1ccc(-c2sc3ccccc3c2-c2ccc(OCCN(C)C)cc2)cc1	nt	78.9*	nt	nt	nt	nt
COc1ccc(CNC(=O)CSc2nnc3c(n2)[nH]c2ccc(OC)cc23)cc1	nt	-7.0	nt	nt	nt	nt
Cc1ccc(-c2nc3[nH]c(=O)cc(NC(=O)c4cccs4)n3n2)cc1	nt	19.7	5.1	nt	nt	nt
O=C(NCCc1ccccc1)c1noc2c1CCCCC2	0.9	-3.4	6.0	3.76*	8.4	100.5
COc1cc(C(=O)OCC(=O)NCC2CCCCC2)ccc1OCC(C)C	nt	-10.0	nt	nt	nt	nt
CN1/C(=C/c2cccc[n+]2CCO)Sc2ccccc21	nt	3.7	nt	nt	nt	nt
COc1cc(C2C(C#N)=C(N)Oc3cc(N)ccc32)cc(OC)c1OC (stereo unspecified)	1	-16.2	8.8	3.74*	1.1	-95.3
Cc1nc(-c2ccc(NC(=O)c3ccccc3Br)cc2)cs1	0.5	9.8	35.5	4.83*	45.2	78.6
C=CCOc1ccc(/C=N/NC(=O)C(C)Sc2ccccn2)cc1OC (stereo unspecified)	1.1	-0.7	-5.9	1.07	-5.3	3.4
C/C(=N\OC(=O)c1ccc(Cl)cc1)c1nccs1	0.3	-12.3	-9.0	1.17	72.1*	0.1
SMILES	FLuc act counter	TRAIL sens C8	PPC-1+TRAIL kill	NF-kB neuron act	FLuc inh counter	APP 5'UTR act
CC(C)c1ccc(Nc2ncccc2C(=O)O)cc1	0.3	21.2	38.2	1.17	67.4*	139.5*
CC(C)C[C@H](NC(=O)c1nc[nH]c1C(=O)N[C@@H](CC(C)C)C(=O)OC(C)(C)C)C(=O)OC(C)(C)C	nt	54.7*	5.9	nt	nt	nt
CN1/C(=C/C(=O)c2nc(S(C)(=O)=O)ncc2Cl)C(C)(C)c2ccccc21	1	66.7*	-5.2	1.62	-2.6	-56.6
COC(=O)[C@]12CCCCC=C1N(CCc1ccc(OC)c(OC)c1)C(=O)[C@H](CC(=O)N1CCC(c3ccccc3)CC1)C2	nt	37.8	nt	nt	nt	nt
Cc1ccc(NC(=O)CCNCc2ccco2)cc1S(=O)(=O)N(C)C	0.2	2.7	15.0	1.02	79.0*	28.9
O=c1c2ccccc2cnn1Cc1ccc(Cl)c(Cl)c1	nt	16.8	nt	nt	nt	nt
O=C(Oc1c(CN2CCOCC2)cc(Cl)c2cccnc12)c1cccs1	1	52.4*	25.3	1.06	1.2	-27.1
CCC(=O)Nc1ccc(NC(=O)c2cc3ccccc3o2)c(OC)c1	nt	-22.1	nt	nt	nt	nt
COc1ccc(NC(=O)/C(Cl)=C(/Cl)S(=O)Cc2ccccc2Cl)cn1 (stereo unspecified)	1	nt	28.7	0.31	-1.9	-94.2
CCOc1ccc(C(=O)Nc2ccc3[nH]ncc3c2)cc1	nt	71.5*	nt	nt	nt	nt
Oc1ccc(/C=N/N2CCN(C3c4ccccc4-c4ccccc43)CC2)cc1O	nt	58.3*	-13.0	nt	nt	nt
O=C(CC(=O)c1ccccc1)Nc1ccc2c(c1)OCCO2	0.6	28.1	19.5	3.93*	41.5	129.3
O=C(CCl)N(O)c1ccc(C=Cc2ccccc2)cc1	nt	51.1*	nt	nt	nt	nt
O=c1ccnc(S/C=C/c2ccccc2)[nH]1	0.4	7.5	33.7	1.45	63.0*	0.7
CCCCSCCCNC(=O)c1cn(C)c2ccc(S(=O)(=O)N3CCCC3)cc2c1=O	nt	8.7	nt	nt	nt	nt
CN1CCN(CC(=O)N2c3ccccc3C(C)(c3ccc(Cl)cc3)CC2(C)C)CC1 (stereo unspecified)	1.1	-7.3	-9.0	2.42	-9.5	-2.8
COc1cccc(C(=O)O/N=C2\CCS(=O)(=O)c3sccc32)c1	0.4	5.3	0.7	1.48	59.5*	-13.7
CCCCCCCCCCn1ccc(=N)cc1	nt	55.0*	46.7	nt	nt	nt
Cc1nc(-c2ccc(NC(=O)/C=C\C(=O)O)cc2)cs1	0.5	17.5	7.0	1.22	46.5	20.0
COc1ccc(-c2cc3cccc(OC)c3oc2=O)cc1	nt	78.1*	nt	nt	nt	nt
O=C1C2C(C(=O)N1/N=C/c1ccc([N+](=O)[O-])o1)C1C=CC2C12CC2 (stereo unspecified)	1.1	9.6	14.0	1.02	-8.3	-12.1
Brc1cc2c(cc1/C=N/Nc1nc3ccccc3s1)OCO2	1	0.4	8.3	1.7	-1.7	29.7
COCC(=O)OC1CCn2c1nc1c2C(=O)C(C)=C(NC(C)=O)C1=O (stereo unspecified)	nt	69.2*	nt	nt	nt	nt
C#CCOCCOCCOCCNc1nc(N2CCN(C(=O)CCCCCCCCCCNC(=O)[C@H](CCCCN)n3cc(CCO)nn3)CC2)nc(N2CCN(C(=O)CCCCCCCCCCNC(=O)[C@@H]([C@H](C)O)n3cc(C)nn3)CC2)n1	nt	6.0	nt	nt	nt	nt
COCC(C)NC(=O)c1noc2c1CCc1cc(OC)ccc1-2 (stereo unspecified)	0.8	10.4	4.6	2.42	22.4	41.7
